Article PMC3263504 (Cell Death and Differentiation, 2011)
No end group written: not given here. *: point of attachment. Biotin = O=C1N[C@H]2[C@H](CS[C@H]2CCCCC(=O)*)N1

Tests used:
[1] = system: IP3R; assay: Unidirectional 45Ca2+-flux assay in saponin-permeabilized MEF cells; format: cell-based, mouse; conditions: for effect of alanine mutation on the inhibitory action of BH4-Bcl-2 on IICR: 60 μM mutant peptide, result in words; for effect on IICR (dose-response): 3 μM IP3, result in words
Method in brief: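 MEF cells at 30°C permeabilized 10 min with 20 µg/ml saponin (imidazole-KCl, pH 6.8, 1 mM ATP, 1 mM EGTA). Stores loaded 45 min with 150 nM free 45Ca2+, 5 mM ATP, 10 mM NaN3. Efflux medium contained 1 mM EGTA and 4 μM thapsigargin, changed every 2 min. Peptides (alanine mutants 60 μM) added 4 min before IP3 (3 μM, 2 min, after 10 min efflux). Residual Ca2+ released with 2% SDS; read-out fractional loss (%/2 min).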

[2] = target: GST-Dom3 IP3R1 (Mus musculus, UniProt P11881); assay: SPR, GST-Dom3 of IP3R1 on immobilized biotinylated BH4 peptides; format: binding; conditions: association phase, corrected for scrambled peptide, result in words
Sequence of GST-Dom3 IP3R1 (P11881 923-1581): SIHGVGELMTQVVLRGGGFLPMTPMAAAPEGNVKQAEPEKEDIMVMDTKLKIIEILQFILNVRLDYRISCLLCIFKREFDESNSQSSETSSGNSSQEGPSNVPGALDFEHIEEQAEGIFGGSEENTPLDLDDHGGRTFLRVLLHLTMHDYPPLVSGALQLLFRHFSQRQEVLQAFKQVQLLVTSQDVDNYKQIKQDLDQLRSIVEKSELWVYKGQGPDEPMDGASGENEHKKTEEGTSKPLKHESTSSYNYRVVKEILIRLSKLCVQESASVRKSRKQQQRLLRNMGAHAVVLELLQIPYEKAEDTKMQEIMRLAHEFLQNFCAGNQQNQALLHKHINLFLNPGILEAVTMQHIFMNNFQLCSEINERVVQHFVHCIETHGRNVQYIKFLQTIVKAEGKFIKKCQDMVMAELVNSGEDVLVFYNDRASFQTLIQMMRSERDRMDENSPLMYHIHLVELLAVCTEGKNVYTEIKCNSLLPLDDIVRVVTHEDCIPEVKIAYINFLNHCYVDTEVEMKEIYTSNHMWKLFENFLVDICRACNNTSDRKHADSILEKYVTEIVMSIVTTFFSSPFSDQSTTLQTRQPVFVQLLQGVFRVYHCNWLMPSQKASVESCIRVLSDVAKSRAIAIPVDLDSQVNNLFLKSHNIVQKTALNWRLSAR
Method in brief: (§1)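 SPR at 25°C. Biotinylated BH4 peptides (200 ng, 58.2 pmol, >80% pure) immobilized on a streptavidin chip in PBS/0.005% P20, pH 7.0. Analyte was GST-Dom3 or parental GST in PBS, 30 μl/min, several concentrations in random order; response in RU. Scrambled-peptide reference cell subtracted. Regeneration with 25 mM NaOH/0.002% SDS. At least three independent chips.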

[3] = system: C6 glioma cells; assay: Staurosporine-induced apoptosis in C6 glioma cells; format: cell-based, rat; conditions: 6 h, result in words
Method in brief: (§2)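 C6 glioma monolayers in situ electroporated (100 V peak-to-peak, 500 µm electrode gap, low-conductivity sorbitol buffer) with 100 μM DTR and 20 μM peptide. Trigger applied in medium for 6 h: STS 2 μM or PAC-1 150 µM. Apoptosis stained with FITC-VAD-FMK (10 μM, 40 min, 37°C), PFA-fixed, DAPI. Five images inside and five outside the electroporated area; AI inside relative to outside, then vs vehicle (100%).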

[4] = system: GST; assay: SPR, parental GST; format: binding; conditions: GST up to 40 μM, result in words
Method in brief: as §1

[5] = system: C6 glioma cells; assay: PAC-1-induced apoptosis in C6 glioma cells; format: cell-based, rat; conditions: PAC-1 150 μM, 6 h
Method in brief: as §2

[6] = system: GST-Dom3; assay: GST pull-down of full-length 3xFLAG-Bcl-2 proteins from COS-1 lysates; format: binding, mouse; conditions: lysates of transfected COS-1 cells, result in words
Method in brief: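 Lysates (200 μg) of COS-1 cells transiently transfected with 3xFLAG-Bcl-2, K/D mutant or empty vector, incubated with purified GST-Dom3 (IP3R1 a.a. 923–1581, E. coli BL21(DE3)-expressed, PBS-dialyzed). Beads washed four times in 150 mM NaCl buffer without BSA, eluted in LDS 3 min at 95°C. Anti-FLAG western blot; bands quantified, normalized to GST binding; at least five independent experiments.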

[7] = target: GST-Dom3 IP3R3 (a.a. 910–1427) (rat, UniProt Q63269 910-1427); assay: SPR
Sequence of GST-Dom3 IP3R3 (a.a. 910–1427) (Q63269 910-1427): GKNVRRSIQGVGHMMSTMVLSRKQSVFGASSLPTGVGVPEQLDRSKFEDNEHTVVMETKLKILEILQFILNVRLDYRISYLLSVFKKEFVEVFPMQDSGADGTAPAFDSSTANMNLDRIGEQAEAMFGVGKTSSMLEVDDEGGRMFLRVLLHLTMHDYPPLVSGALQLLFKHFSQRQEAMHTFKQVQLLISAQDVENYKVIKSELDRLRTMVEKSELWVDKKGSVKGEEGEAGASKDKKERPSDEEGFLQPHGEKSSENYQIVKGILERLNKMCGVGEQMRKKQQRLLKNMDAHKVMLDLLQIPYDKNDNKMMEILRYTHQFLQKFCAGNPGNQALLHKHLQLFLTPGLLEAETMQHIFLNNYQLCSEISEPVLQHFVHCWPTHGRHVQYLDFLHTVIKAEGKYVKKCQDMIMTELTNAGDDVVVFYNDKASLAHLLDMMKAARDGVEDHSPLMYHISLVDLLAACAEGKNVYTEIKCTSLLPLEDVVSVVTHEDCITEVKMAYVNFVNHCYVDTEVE

[8] = target: GST-Dom3 IP3R2 (a.a. 913–1562) (mouse, UniProt Q9Z329 913-1562); assay: SPR
Sequence of GST-Dom3 IP3R2 (a.a. 913–1562) (Q9Z329 913-1562): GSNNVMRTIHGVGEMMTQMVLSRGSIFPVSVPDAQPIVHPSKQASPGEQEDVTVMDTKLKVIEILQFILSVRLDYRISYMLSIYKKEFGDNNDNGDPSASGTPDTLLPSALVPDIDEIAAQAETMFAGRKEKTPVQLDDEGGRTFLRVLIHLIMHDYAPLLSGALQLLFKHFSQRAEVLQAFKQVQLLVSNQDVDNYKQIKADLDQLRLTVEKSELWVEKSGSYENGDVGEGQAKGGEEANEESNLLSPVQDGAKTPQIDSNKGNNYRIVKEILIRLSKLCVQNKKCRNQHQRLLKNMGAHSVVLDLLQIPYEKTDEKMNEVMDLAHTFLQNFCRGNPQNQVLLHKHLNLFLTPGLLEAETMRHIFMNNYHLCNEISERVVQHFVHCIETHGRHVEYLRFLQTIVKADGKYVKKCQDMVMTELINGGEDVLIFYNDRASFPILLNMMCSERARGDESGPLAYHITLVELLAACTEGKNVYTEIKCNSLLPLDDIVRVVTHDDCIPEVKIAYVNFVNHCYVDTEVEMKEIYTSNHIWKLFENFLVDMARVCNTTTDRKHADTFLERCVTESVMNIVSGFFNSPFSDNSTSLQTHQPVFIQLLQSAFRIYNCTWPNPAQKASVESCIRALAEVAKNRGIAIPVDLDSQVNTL

[9] = target: GST-Dom3 (a.a. 923–1581 of IP3R1) (mouse, UniProt P11881 923-1581); assay: SPR
Sequence of GST-Dom3 (a.a. 923–1581 of IP3R1) (P11881 923-1581): as the sequence (P11881 923-1581) above

R26A (RTGYDNREIVMKYIHYKLSQAGYEW)
effect of alanine mutation on the inhibitory action of BH4-Bcl-2 on IICR [1]: largest effect on the inhibitory action

Biotin-RTGYANAEIVMKYIAEKLSAAGKEW [biotin-BH4-Bcl-2BIND, reference compound]
specific binding of GST-Dom3 (resonance units) [2]: did not specifically bind

K17A (RTGYDNREIVMAYIHYKLSQRGYEW)
effect of alanine mutation on the inhibitory action of BH4-Bcl-2 on IICR [1]: largest effect on the inhibitory action

WYEKQRSLHGIMYYVIEDRNTKGYR [BH4-Bcl-2SCR, reference compound]
effect on IICR (dose-response) [1]: did not inhibit IICR

RTGYDNREIVMKYIHYKLSQRGYEW [BH4-Bcl-2 K/D]
effect on IICR (dose-response) [1]: largely ineffective

Biotin-MSQSNRELVVKFLSYKLSQKGYSW [biotin-BH4-Bcl-Xl D/K]
specific binding of GST-Dom3 (resonance units) [2]: able to bind GST-Dom3

NVYTEIKCNSLLPLDDIVRV [IDP]
effect of IDP on BH4-Bcl-2-mediated protection against STS ([3]; IDP co-loaded with BH4-Bcl-2, STS 2 μM): completely suppressed
effect of IDP on the protection by BH4-Bcl-Xl against STS ([3]; IDP co-loaded with BH4-Bcl-Xl, STS 2 μM): independent of IDP

RTGYANAEIVMKYIAEKLSAAGKEW [BH4-Bcl-2BIND, reference compound]
effect on IICR (dose-response) [1]: did not inhibit IICR

Biotin-MSQSNRELVVDFLSYKLSQKGYSW [biotin-BH4-Bcl-Xl]
binding of GST (control) [4]: bound to neither

Y21A (RTGYDNREIVMKYIHAKLSQRGYEW)
effect of alanine mutation on the inhibitory action of BH4-Bcl-2 on IICR [1]: largest effect on the inhibitory action

C=CCc1cccc(/C=N/NC(=O)CN2CCN(Cc3ccccc3)CC2)c1O [PAC-1]
apoptosis, share of the cell population [5]: ~15%

3xFLAG-Bcl-2 K/D: full-length 3xFLAG-Bcl-2 with Lys17 mutated into Asp, expressed in COS-1 cells
binding to GST-Dom3 compared with wild-type 3xFLAG-Bcl-2 [6]: severely compromised

H20A (RTGYDNREIVMKYIAYKLSQRGYEW)
effect of alanine mutation on the inhibitory action of BH4-Bcl-2 on IICR [1]: largest effect on the inhibitory action

B1: Biotin-BH4-Bcl-2 (peptide)
peptide: Biotin-RTGYDNREIVMKYIHYKLSQRGYEW
binding result [7]: binds
binding result [8]: binds

B2: Biotin-BH4-Bcl-Xl D/K (peptide)
peptide: Biotin-MSQSNRELVVKFLSYKLSQKGYSW
binding result [9]: binds
